MrgX1 antagonist – blocks BAM8-22 activation of human MrgX1 receptor; AID 588676; MRGX1-HEK293 calcium flux, Fluo-4, BAM8-22 antagonism; stronger effect = lower value; Q96LB2; B-score at 10 µM; 310,000 tested, 1.3% active;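 active means calcium-response B-score plate-corrected more than 3 library SD below zero, starting fluorescence within 5 deviations, no agonist response on first addition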;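 further: peak minus trough fluorescence over baseline after final BAM8-22 challenge near maximal dose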
Target sequence (Q96LB2 whole entry, looked up): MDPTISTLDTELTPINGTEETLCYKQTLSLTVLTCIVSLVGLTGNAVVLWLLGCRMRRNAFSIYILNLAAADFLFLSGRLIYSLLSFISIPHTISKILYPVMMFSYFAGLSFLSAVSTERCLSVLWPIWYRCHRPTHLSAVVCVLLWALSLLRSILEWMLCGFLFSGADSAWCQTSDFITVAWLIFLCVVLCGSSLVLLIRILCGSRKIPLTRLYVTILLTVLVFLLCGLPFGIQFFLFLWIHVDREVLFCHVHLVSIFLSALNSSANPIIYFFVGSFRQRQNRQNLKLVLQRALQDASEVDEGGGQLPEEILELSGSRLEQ
MrgX1 allo act – allosterically activates human MrgX1 receptor signaling | 310,000 tested, 0.63% active | MrgX1-HEK293, Fluo-4 calcium flux, FDSS; stronger effect = higher value | AID 588675 | Q96LB2 | B-score at 10 µM;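 active means plate-corrected calcium response at least 3 library SD above typical, normal starting fluorescence, not activating the receptor alone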;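 further: compound read alongside a low EC10 to EC30 dose of BAM8-22 agonist; peak minus trough fluorescence over baseline measured at the second addition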
MrgX1 agonist – agonists of human MrgX1 receptor; Q96LB2; MrgX1-HEK293 cells, Fluo-4 calcium fluorescence, agonist mode; stronger effect = higher value; B-score at 10 µM; 310,000 tested, 0.44% active; AID 588627;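 active means calcium response B-score plate-corrected fluorescence ratio at least 3 library SD, with starting fluorescence B-score inside 5 SD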
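Test system: Stable human MrgX1 HEK293 cell line | Schedule: Overnight plating before 1 h dye loading | Read-out basis: Baseline-normalised fluorescence change ratio, B-scored | Detection: Kinetic calcium dye fluorescence, Fluo-4 NW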
RGS4 act – RGS4 potentiation or activation. 310,000 tested, 0.92% active. HEK293 M3R/inducible RGS4, carbachol calcium flux Fluo4; stronger effect = lower value. B-score at 10 µM;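 active means B-score of the integrated calcium signal more than 4 SD below the library mean, with starting fluorescence not abnormally high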;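 further: negative B-score means reduced calcium response which marks RGS4 activation or potentiation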
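System: HEK293 FlpIn-TREx cells, stable M3R, doxycycline-inducible RGS4. Timing: overnight RGS4 induction, 30 min dye load 37 °C, 20 min compound RT. Also added: carbachol, ECmax concentration. Measured by: Fluo4 fluorescence kinetic imaging of calcium. Evaluation: integrated calcium ratio converted to B score.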
RGS4 block – inhibitors of human RGS4; HEK293 M3R/RGS4 inducible, Fluo-4 calcium flux; stronger effect = higher value; triggered by carbachol at its EC20; B-score at 10 µM; 310,000 tested, 0.45% active; AID 463165;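 active means B-score, a plate-corrected calcium signal, over three deviations above library mean, with baseline fluorescence within five deviations of library mean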;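 further: RGS4 expression induced by doxycycline in cells with stable M3 receptor; B-score is computed from the integrated fluorescence ratio over baseline after carbachol; higher B-score means a larger calcium signal and so more RGS4 inhibition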
Target sequence (P49798 whole entry, looked up): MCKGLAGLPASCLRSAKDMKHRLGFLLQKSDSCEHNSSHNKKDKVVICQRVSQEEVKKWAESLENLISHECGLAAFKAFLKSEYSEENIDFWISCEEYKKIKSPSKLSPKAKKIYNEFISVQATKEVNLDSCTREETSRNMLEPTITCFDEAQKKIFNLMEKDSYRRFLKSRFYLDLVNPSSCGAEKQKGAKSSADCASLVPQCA
The depositor's hits bear a star. Sampled rows, rich in hits. Any-hit rate of the full collection: about 3.5%.

Cc1cc(OCC(=O)NNC(=S)NC(=O)c2cccs2)ccc1Cl was read as MrgX1 antagonist inactive, MrgX1 allo act 8.4*, MrgX1 agonist inactive, RGS4 act -7.8* and RGS4 block inactive.
Nc1c(C(=O)c2ccccc2)oc2ccccc12 was read as MrgX1 antagonist inactive, MrgX1 allo act inactive, MrgX1 agonist inactive, RGS4 act inactive and RGS4 block inactive.
COc1ccccc1CN1CCC(CNS(=O)(=O)c2cc(-c3cc(C)no3)ccc2OC)CC1 was read as MrgX1 antagonist inactive, MrgX1 allo act inactive, MrgX1 agonist inactive, RGS4 act -7.6* and RGS4 block inactive.
`Cc1ccc2nc(-c3ccncc3)c(NC3CCCC3)n2c1` gave MrgX1 antagonist inactive, MrgX1 allo act inactive, MrgX1 agonist inactive, RGS4 act inactive and RGS4 block inactive.
Cc1ccc(CNC(=O)CCn2cc(-c3ccc(C)cc3)nc2CCN)cc1 was read as MrgX1 antagonist inactive, MrgX1 allo act inactive and MrgX1 agonist inactive.
`CC(=O)Nc1ccc(Br)c2ccccc12` gave MrgX1 antagonist inactive, MrgX1 allo act inactive, MrgX1 agonist inactive, RGS4 act inactive and RGS4 block inactive.
CC(C)CCn1c(N2CCCC2)nc2c1c(=O)n(C)c(=O)n2C was read as MrgX1 antagonist inactive, MrgX1 allo act inactive, MrgX1 agonist inactive, RGS4 act inactive and RGS4 block inactive.
Screening O=[n+]1cc(-c2ccc(Br)cc2)n([O-])c2c1CCC2 returned MrgX1 antagonist -4.6*, MrgX1 allo act inactive, MrgX1 agonist inactive, RGS4 act inactive and RGS4 block inactive.
For COc1ccc(C(=O)Nc2cc(=O)n(C)c(=O)n2C)cc1OC the results were MrgX1 antagonist inactive, MrgX1 allo act inactive, MrgX1 agonist inactive, RGS4 act inactive and RGS4 block inactive.
Cc1cc(Br)ccc1NC(=S)N1CCOCC1 was read as MrgX1 antagonist inactive, MrgX1 allo act inactive, MrgX1 agonist inactive, RGS4 act inactive and RGS4 block inactive.
O=C(N/N=C/c1ccc(OC(F)F)cc1)c1ccc(Br)cc1 was read as MrgX1 antagonist -5.3*, MrgX1 allo act inactive, MrgX1 agonist inactive, RGS4 act inactive and RGS4 block inactive.
Screening O=C(NCc1ccccc1F)C1CCCN1S(=O)(=O)c1ccc(F)cc1 (stereo not drawn) returned MrgX1 antagonist inactive, MrgX1 allo act inactive, MrgX1 agonist inactive, RGS4 act inactive and RGS4 block inactive.
For Clc1cccc(NCc2nnc(SCc3ccc(Cl)cc3Cl)o2)c1 the results were MrgX1 antagonist inactive, MrgX1 allo act inactive, MrgX1 agonist inactive, RGS4 act -8.6* and RGS4 block inactive.
Screening O=C(CCN1C(=O)S/C(=C\c2ccccc2)C1=O)N1CCOCC1 returned MrgX1 antagonist inactive, MrgX1 allo act inactive, MrgX1 agonist inactive, RGS4 act inactive and RGS4 block inactive.
O=c1c2ccccc2nc(/C=C/c2c[nH]c3ccccc23)n1CCO was read as MrgX1 antagonist inactive, MrgX1 allo act inactive, MrgX1 agonist inactive, RGS4 act -7.4* and RGS4 block inactive.
Screening COc1ccc(NC(=O)C2(S(=O)(=O)c3ccc(C)cc3)CC2)cc1 returned MrgX1 antagonist inactive, MrgX1 allo act inactive, MrgX1 agonist inactive, RGS4 act inactive and RGS4 block inactive.
CC[C@H](C)C(N)c1cn(C(CCCN=C(N)N)C(=O)N2CCNCC2)nn1 (stereo partly drawn) was read as MrgX1 antagonist inactive, MrgX1 allo act inactive and MrgX1 agonist inactive.
`CC(C)(C)C(=O)/C(=C/c1ccc(Cl)cc1)n1cncn1` gave MrgX1 antagonist inactive, MrgX1 allo act inactive, MrgX1 agonist inactive, RGS4 act inactive and RGS4 block inactive.
Screening C/C=C/C=C/C(=O)OC(C)C(=O)Nc1cc([N+](=O)[O-])ccc1OC (stereo not drawn) returned MrgX1 antagonist inactive, MrgX1 allo act 7.6*, MrgX1 agonist inactive, RGS4 act inactive and RGS4 block inactive.
Screening CC1Cc2ccccc2N1C(=O)CSc1nc2c(c(=O)n(C)c(=O)n2C)n1Cc1ccccc1 (stereo not drawn) returned MrgX1 antagonist inactive, MrgX1 allo act inactive, MrgX1 agonist inactive, RGS4 act -7.2* and RGS4 block inactive.
For CCCCCCCOC(=O)C[N+](C)(C)CCOC1CC2CCC1(C)C2(C)C (stereo not drawn) the results were RGS4 act -8.2* and RGS4 block inactive.
Screening COc1cc(NC(=S)NCCc2ccc(S(N)(=O)=O)cc2)c(OC)cc1Cl returned MrgX1 antagonist inactive, MrgX1 allo act inactive, MrgX1 agonist inactive, RGS4 act inactive and RGS4 block inactive.
`CC(=O)Nc1ccc(SCC(=O)Nc2cc(C)on2)cc1` gave MrgX1 antagonist inactive, MrgX1 allo act inactive, MrgX1 agonist inactive, RGS4 act inactive and RGS4 block inactive.
For Cc1ccccc1C(OCCN(C(C)C)C(C)C)c1ccccc1 (stereo not drawn) the results were MrgX1 antagonist inactive, MrgX1 allo act inactive, MrgX1 agonist inactive, RGS4 act -8.6* and RGS4 block inactive.
`Cc1oc(C)c2c(=O)ccc3c(c12)OC(N)=C(C#N)C3c1ccccc1` (stereo not drawn) gave MrgX1 antagonist inactive, MrgX1 allo act inactive, MrgX1 agonist 49*, RGS4 act inactive and RGS4 block inactive.
`Cc1ccccc1OCC(=O)Nc1ccc(N2CCN(C)CC2)c(Cl)c1` gave MrgX1 antagonist inactive, MrgX1 allo act inactive, MrgX1 agonist inactive, RGS4 act -7.9* and RGS4 block inactive.
For N#CC(=C=[N-])C1=C(C#N)C(c2ccccc2F)C([n+]2ccccc2)C(O)(C2CC2)N1 (stereo not drawn) the results were MrgX1 antagonist inactive, MrgX1 allo act inactive, MrgX1 agonist 48*, RGS4 act inactive and RGS4 block inactive.
`COc1ccccc1C(=O)NC(=Nc1nc2ccccc2o1)NC(=O)c1ccccc1OC` gave MrgX1 antagonist inactive, MrgX1 allo act inactive, MrgX1 agonist inactive, RGS4 act -7.2* and RGS4 block inactive.
For Nc1ccc(S(=O)(=O)N2CCCC2)cc1Cl the results were MrgX1 antagonist inactive, MrgX1 allo act inactive, MrgX1 agonist inactive, RGS4 act inactive and RGS4 block inactive.
`CN(C)c1nc2ccc(OCCN3CCCCC3)cc2s1` gave MrgX1 antagonist inactive, MrgX1 allo act inactive, MrgX1 agonist inactive, RGS4 act -7.3* and RGS4 block inactive.
